From ChEMBL document CHEMBL2401654, “Synthesis, characterization, and biological assessment of the four stereoisomers of the H(3) receptor antagonist 5-fluoro-2-methyl-N-[2-methyl-4-(2-methyl[1,3']bipyrrolidinyl-1'-yl)phenyl]benzamide” (Bioorg Med Chem Lett, 2013)

Tests used:
[1] = target: Cytochrome P450 2D6 (Homo sapiens, UniProt P10635); assay: Inhibition of CYP2D6 (unknown origin); type: ADME
[2] = target: Voltage-gated inwardly rectifying potassium channel KCNH2 (Homo sapiens, UniProt Q12809); assay: Inhibition of human ERG transfected in CHO cells by patch clamp assay; type: cell-based
Sequence of Voltage-gated inwardly rectifying potassium channel KCNH2 (Q12809 whole entry): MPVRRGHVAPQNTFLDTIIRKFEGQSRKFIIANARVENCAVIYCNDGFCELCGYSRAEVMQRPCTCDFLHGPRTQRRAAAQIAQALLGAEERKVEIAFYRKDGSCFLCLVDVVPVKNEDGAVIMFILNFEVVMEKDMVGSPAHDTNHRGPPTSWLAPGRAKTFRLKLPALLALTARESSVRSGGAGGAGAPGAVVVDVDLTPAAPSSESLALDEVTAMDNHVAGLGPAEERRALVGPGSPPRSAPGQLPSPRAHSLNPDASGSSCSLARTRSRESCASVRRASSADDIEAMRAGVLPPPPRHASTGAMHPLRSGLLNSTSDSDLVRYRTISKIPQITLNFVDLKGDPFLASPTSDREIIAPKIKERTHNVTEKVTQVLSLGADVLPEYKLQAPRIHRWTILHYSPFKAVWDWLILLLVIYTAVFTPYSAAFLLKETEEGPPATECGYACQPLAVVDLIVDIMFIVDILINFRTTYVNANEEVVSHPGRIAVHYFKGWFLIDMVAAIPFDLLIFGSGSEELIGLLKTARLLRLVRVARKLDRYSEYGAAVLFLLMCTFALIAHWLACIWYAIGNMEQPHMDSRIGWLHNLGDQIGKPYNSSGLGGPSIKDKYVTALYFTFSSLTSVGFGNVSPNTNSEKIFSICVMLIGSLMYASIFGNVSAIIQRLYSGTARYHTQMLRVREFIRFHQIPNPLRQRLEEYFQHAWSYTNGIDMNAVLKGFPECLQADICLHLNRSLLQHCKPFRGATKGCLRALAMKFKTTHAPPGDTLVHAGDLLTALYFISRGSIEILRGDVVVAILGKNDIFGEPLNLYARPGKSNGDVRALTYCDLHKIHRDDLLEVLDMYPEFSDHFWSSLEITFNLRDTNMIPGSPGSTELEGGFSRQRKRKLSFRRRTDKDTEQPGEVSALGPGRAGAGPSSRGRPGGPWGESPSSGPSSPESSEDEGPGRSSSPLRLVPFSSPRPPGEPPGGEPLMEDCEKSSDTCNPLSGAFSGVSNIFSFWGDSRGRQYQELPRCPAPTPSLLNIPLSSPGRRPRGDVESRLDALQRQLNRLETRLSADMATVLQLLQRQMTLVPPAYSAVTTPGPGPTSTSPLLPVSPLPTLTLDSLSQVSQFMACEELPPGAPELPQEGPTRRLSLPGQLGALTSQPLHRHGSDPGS
Method in brief: (§1)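 Whole-cell patch clamp on CHO cells stably transfected with the human ERG gene.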

[3] = target: hERG (KCNH2) (Homo sapiens, UniProt Q12809); assay: Inhibition of human ERG transfected in CHO cells at 1 uM by patch clamp assay relative to control; type: cell-based; conditions: CHO cells transfected with human ERG; method in brief: as §1
Sequence of hERG (KCNH2) (Q12809 whole entry): as above

[4] = Drug metabolism in rat liver microsomes at 5 uM after 20 mins; type: ADME, Microsome; conditions: read-out: Drug metabolism
Method in brief: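 Substrate at 5 µM incubated at 37 °C for 20 min with in-house liver microsome preparations (human, mouse or rat). Reported as the percentage of parent compound metabolized.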

[5] = AUC (0 to infinity) in C57BL/6 mouse brain at 10 mg/kg, po; type: ADME, organism-based; set-up: time infinity, dose 10 mg/kg, route oral
Method in brief: (§2)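 Male C57BL/6 mice were dosed orally at 10 mg/kg, formulated at 1 mg/mL in 5% DMSO/0.5% MC/0.2% tween 80. Plasma and brain were sampled for PK parameters. Brain to plasma ratio was based on AUC0-24.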

[6] = tested on: Mus musculus; assay: Toxicity in mouse assessed as appearance of tremor at 30 mg/kg, po measured at 2 hrs; type: organism-based; set-up: dose 30 mg/kg, route oral; conditions: in vivo
Method in brief: (§3)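 Behavioral safety study in mice given single oral doses of 3, 10 and 30 mg/kg. Tremors, tail pinch response, body temperature, pupil size and body weight were scored at 2 and 6 h post dose. Clinical signs were observed over one week after dosing.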

[7] = Tmax in C57BL/6 mouse plasma at 10 mg/kg, po; type: ADME, organism-based; set-up: dose 10 mg/kg, route oral; method in brief: as §2
[8] = tested on: Salmonella typhimurium; assay: Mutagenic activity in Salmonella typhimurium by Ames test; type: toxicity, organism-based; conditions: salmonella enterica subsp. enterica serovar typhimurium
[9] = Cmax in C57BL/6 mouse plasma at 2 mg/kg, iv; type: ADME, organism-based; set-up: dose 2 mg/kg, route intravenous
Method in brief: (§4)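 Male C57BL/6 mice received a single intravenous dose of 2 mg/kg, formulated at 1 mg/mL in 50% 1-methyl-2-pyrrolidinone in saline. Plasma and brain concentrations were followed to derive PK parameters. Brain to plasma ratio was calculated from AUC.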

[10] = AUC (0 to infinity) in C57BL/6 mouse plasma at 2 mg/kg, iv; type: ADME, organism-based; set-up: time infinity, dose 2 mg/kg, route intravenous; method in brief: as §4
[11] = Distribution coefficient, log D of the compound; type: physicochemical; conditions: octanol/water
[12] = tested on: Mus musculus; assay: Toxicity in mouse assessed as increase in body temperature at 30 mg/kg, po measured at 6 hrs; type: organism-based; set-up: dose 30 mg/kg, route oral; conditions: in vivo; method in brief: as §3
[13] = tested on: Mus musculus; assay: Toxicity in mouse assessed as increase in tail pinch at 30 mg/kg, po measured at 6 hrs; type: organism-based; set-up: dose 30 mg/kg, route oral; conditions: in vivo; method in brief: as §3
[14] = tested on: Mus musculus; assay: Toxicity in mouse assessed as increase in tail pinch at => 10 mg/kg, po; type: organism-based; set-up: dose 10 mg/kg, route oral; conditions: in vivo; method in brief: as §3
[15] = target: Cytochrome P450 2C19 (Homo sapiens, UniProt P33261); assay: Inhibition of CYP2C19 (unknown origin); type: ADME
Sequence of Cytochrome P450 2C19 (P33261 whole entry): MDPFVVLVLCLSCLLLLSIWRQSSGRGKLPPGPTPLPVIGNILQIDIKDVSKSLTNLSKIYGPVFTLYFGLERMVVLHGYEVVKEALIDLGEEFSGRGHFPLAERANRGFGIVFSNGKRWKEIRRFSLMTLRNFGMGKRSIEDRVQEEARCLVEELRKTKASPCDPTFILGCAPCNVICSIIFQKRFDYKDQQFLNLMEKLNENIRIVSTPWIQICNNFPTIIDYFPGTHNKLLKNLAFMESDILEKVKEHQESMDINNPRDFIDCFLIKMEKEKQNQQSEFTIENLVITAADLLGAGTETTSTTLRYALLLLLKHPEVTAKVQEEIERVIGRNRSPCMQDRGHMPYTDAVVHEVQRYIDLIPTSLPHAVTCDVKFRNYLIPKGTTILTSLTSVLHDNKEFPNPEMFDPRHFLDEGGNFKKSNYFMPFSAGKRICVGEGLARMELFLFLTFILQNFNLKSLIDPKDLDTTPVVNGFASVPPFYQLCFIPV

[16] = Tmax in C57BL/6 mouse brain at 10 mg/kg, po; type: ADME, organism-based; set-up: dose 10 mg/kg, route oral; method in brief: as §2
[17] = Tmax in C57BL/6 mouse plasma at 2 mg/kg, iv; type: ADME, organism-based; set-up: dose 2 mg/kg, route intravenous; method in brief: as §4
[18] = Half life in C57BL/6 mouse brain at 2 mg/kg, iv; type: ADME, organism-based; set-up: dose 2 mg/kg, route intravenous; method in brief: as §4
[19] = target: Cytochrome P450 2C9 (Homo sapiens, UniProt P11712); assay: Inhibition of CYP2C9 (unknown origin); type: ADME
Sequence of Cytochrome P450 2C9 (P11712 whole entry): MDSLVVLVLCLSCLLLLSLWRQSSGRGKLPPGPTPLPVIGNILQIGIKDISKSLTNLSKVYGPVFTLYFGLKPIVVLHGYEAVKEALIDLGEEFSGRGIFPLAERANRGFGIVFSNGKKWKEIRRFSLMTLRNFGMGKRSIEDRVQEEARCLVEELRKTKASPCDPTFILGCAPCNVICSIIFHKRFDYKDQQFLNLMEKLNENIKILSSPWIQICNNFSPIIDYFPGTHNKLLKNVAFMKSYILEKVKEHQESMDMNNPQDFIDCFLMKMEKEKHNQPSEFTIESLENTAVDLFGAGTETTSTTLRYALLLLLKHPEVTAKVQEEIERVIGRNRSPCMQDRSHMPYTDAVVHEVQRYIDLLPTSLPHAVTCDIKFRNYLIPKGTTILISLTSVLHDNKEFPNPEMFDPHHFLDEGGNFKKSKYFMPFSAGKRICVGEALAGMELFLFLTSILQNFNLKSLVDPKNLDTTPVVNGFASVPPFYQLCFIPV

[20] = target: Histamine H3 receptor (Rattus norvegicus, UniProt Q9QYN8); assay: Displacement of [3H]N-alpha-methylhistamine from recombinant rat histamine H3 receptor transfected in CHO cell membranes after 1 hr by scintillation counting analysis; set-up: species or system Membrane
Sequence of Histamine H3 receptor (Q9QYN8 whole entry): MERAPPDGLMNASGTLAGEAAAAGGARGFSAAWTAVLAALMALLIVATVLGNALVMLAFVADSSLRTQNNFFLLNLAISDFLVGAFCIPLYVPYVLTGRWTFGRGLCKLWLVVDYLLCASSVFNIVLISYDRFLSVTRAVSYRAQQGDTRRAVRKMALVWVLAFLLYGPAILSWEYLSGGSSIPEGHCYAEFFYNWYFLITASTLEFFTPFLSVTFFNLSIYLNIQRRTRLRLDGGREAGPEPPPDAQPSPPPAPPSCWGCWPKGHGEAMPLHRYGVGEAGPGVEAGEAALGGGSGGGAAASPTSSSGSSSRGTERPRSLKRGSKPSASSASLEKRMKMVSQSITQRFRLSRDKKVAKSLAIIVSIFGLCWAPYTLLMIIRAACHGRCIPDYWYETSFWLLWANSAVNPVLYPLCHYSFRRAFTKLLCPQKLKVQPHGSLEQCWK
Method in brief: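 Radioligand displacement of [3H]N-α-methylhistamine using membranes from CHO cells stably transfected with recombinant human or rat H3 receptor. Ki is presented as a range of multiple experiments (n ≥ 3).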

[21] = Cmax in C57BL/6 mouse brain at 10 mg/kg, po; type: ADME, organism-based; set-up: dose 10 mg/kg, route oral; method in brief: as §2
[22] = Genotoxicity in micronucleus (unknown origin)
[23] = Half life in C57BL/6 mouse plasma at 2 mg/kg, iv; type: ADME, organism-based; set-up: dose 2 mg/kg, route intravenous; method in brief: as §4
[24] = Tmax in C57BL/6 mouse brain at 2 mg/kg, iv; type: ADME, organism-based; set-up: dose 2 mg/kg, route intravenous; method in brief: as §4

Sequence of Cytochrome P450 2D6 (P10635 whole entry): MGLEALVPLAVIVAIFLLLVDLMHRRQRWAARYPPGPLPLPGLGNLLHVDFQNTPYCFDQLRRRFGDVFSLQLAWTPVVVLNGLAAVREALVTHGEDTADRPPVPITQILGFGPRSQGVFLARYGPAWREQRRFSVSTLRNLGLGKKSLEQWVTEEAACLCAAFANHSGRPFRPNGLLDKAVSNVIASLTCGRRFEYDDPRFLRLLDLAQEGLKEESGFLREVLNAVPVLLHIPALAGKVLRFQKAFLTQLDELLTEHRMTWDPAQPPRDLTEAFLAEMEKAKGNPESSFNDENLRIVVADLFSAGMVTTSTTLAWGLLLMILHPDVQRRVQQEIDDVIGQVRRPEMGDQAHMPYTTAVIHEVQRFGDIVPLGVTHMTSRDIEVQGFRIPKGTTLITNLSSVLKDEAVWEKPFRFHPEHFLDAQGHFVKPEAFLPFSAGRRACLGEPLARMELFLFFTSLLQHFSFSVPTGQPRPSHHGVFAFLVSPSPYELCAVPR

Cc1cc(N2CC[C@H](N3CCC[C@@H]3C)C2)ccc1NC(=O)c1cc(F)ccc1C
IC50 [1]: > 30000 nM | IC50 [2]: 1100 nM | inhibition at 1 µM [3]: 43.4% | metabolised at 20 min, 5 µM [4]: 20% | AUC(0-inf) [5]: 18000 ng·h/mL | Activity [6]: Toxic | Tmax [7]: 10.2 min | Activity [8]: Non-toxic | Cmax [9]: 2000 ng/mL | AUC(0-inf) [10]: 560 ng·h/mL | logD [11]: 2.09 | Activity [12]: Toxic | Activity [13]: Toxic | Activity [14]: Toxic | IC50 [15]: > 30000 nM | Tmax [16]: 60 min | Tmax [17]: 4.98 min | half-life [18]: 96 min | IC50 [19]: > 30000 nM | Ki [20]: 3 nM | Cmax [21]: 4290 ng/mL | Activity [22]: Non-toxic | half-life [23]: 156 min | Tmax [24]: 4.98 min
